# Data from paper PMC7931646 (The Journal of Experimental Medicine, 2021).
# Tests used:
# adenosine A3 = adenosine A3 (Homo sapiens, UniProt P0DMS8); experiment: CEREP off-target radioligand binding panel; settings: read-out: inhibition of ligand binding
# Outline: (§1)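 CEREP secondary-pharmacology panel of 55 receptors, transporters and ion channels. Test compound at 10 µM was assessed for inhibition of binding of a radiolabelled reference ligand specific to each target. Result is percent inhibition of ligand binding.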
# [1] = Single-dose i.v./po PK in male Sprague-Dawley rats; format: in vivo, rat
# Outline: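 Sprague-Dawley rats received a single i.v. dose of 1 mg/kg (n = 13) or an oral dose of 5 mg/kg (n = 3). Plasma was sampled at 5 min (i.v. only), 15 and 30 min, 1, 2, 4, 8 and 12 h, and 24 and 48 h (po only). Oral bioavailability came from i.v./po comparison; fabs came from kinetic analysis.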
# [2] = system: Aβ42, Aβ40, Aβ38 in plasma and brain extracts; experiment: Chronic 3-mo efficacy in PSAPP transgenic mice; format: in vivo, mouse; settings: 25 mg/kg/d po
# Outline: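 Female PSAPP (APPswe/PSEN1dE9) mice and wild-type C57BL/6J controls, 9–10 per group, housed at 22°C on a 12:12 h light cycle. Treatment began at 90 or 180 d of age: vehicle (80% PEG 400, 20% water, 0.1% Tween 20) or test compound 25 mg/kg/d by oral gavage for 3 mo. Brain Aβ peptides were then measured.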
# [3] = Kinetic solubility in simulated intestinal fluids; format: physicochemical
# Outline: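 Dissolved test compound concentration in FaSSIF or FeSSIF simulated intestinal fluids, determined by UV/Vis absorbance.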
# [4] = Estimation of effective AUC and unbound Ceffective in rodents
# CYP450 2C9 = CYP450 2C9 (Homo sapiens, UniProt P11712); experiment: CYP450 inhibition, recombinant isoform; format: in vitro ADME
# [5] = system: Pig-a mutant RBCs and RETs; experiment: GLP 28-d in vivo Pig-a gene mutation study in rats; design: species or system rat; settings: 28 d, 6, 20, 60 mg/kg/d (males), 3, 10, 30 mg/kg/d (females)
# Outline: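 GLP study in male and female Sprague-Dawley rats, n = 5 per dose per sex. Test compound in 15% Labrasol:85% water was given by oral gavage for 28 d at 0, 6, 20 or 60 mg/kg/d (males) or 0, 3, 10 or 30 mg/kg/d (females). Peripheral blood was then analysed by flow cytometry for % reticulocytes, mutant-phenotype RBC frequency and mutant-phenotype RET frequency.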
# [6] = system: Aβ42 and Aβ40 levels in plasma and brain; experiment: Acute single-dose time course efficacy in C57BL/6J mice; format: in vivo, mouse
# [7] = Single-dose i.v./po PK in cynomolgus macaques; format: in vivo, cynomolgus macaque; settings: for clearance: male, cynomolgus monkey, plasma, iv, 1 mg/kg
# Outline: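 Cynomolgus monkeys received a single i.v. dose of 1 mg/kg. Whole blood was collected at set time points and processed to plasma. Drug levels were measured with a bioanalytical method validated for NHP plasma. Clearance was derived from the plasma concentration–time data.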
# [8] = Liver microsomal stability, human; format: in vitro ADME; settings: liver microsomes
# Outline: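 Test compound at 1 µM was incubated for 30 min with liver microsomes at 1 mg/ml (human, rat or mouse). Result is percent of parent compound remaining.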
# [9] = GLP 28-d repeat-dose toxicity and in vivo micronucleus study in rats; design: species or system rat
# [10] = 7-d dose range-finding toxicity and toxicokinetic study in rats; format: in vivo, rat
# [11] = system: S. typhimurium bacterial strains TA98, TA100, TA1535, TA1537; experiment: Non-GLP screening; format: cell-based, Salmonella typhimurium; settings: 5–100 µM, with and without Aroclor-induced rat liver S9
# Outline: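 Non-GLP mini-Ames screen using S. typhimurium TA98, TA100, TA1535 and TA1537, with and without Aroclor-induced rat liver S9. Test article was applied at 5–100 µM. Read-out was bacterial growth from reversion of the histidine mutation.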
# [12] = GLP in vitro micronucleus evaluation; format: cell-based; settings: data not shown
# [13] = Necropsy, histopathology and weight gain in chronically treated PSAPP mice; format: in vivo, mouse; settings: chronic 25 mg/kg/d, 3 mo
# Outline: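 Female PSAPP mice, 9–10 per group, were dosed with vehicle (PEG 400/water/Tween 20) or test compound 25 mg/kg/d by oral gavage for 3 mo. Body weight was recorded three times weekly to monitor weight gain. Necropsy and histopathology followed the treatment period.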
# [14] = system: S. typhimurium strains TA1535, TA1537, TA98, TA100 and E. coli strain WP2 (uvrA); experiment: GLP Salmonella–Escherichia coli/microsome plate incorporation; format: cell-based, Salmonella typhimurium; settings: two S. typhimurium strains (T98 and T100), only with Aroclor-induced rat liver S9
# Outline: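 GLP plate-incorporation mutagenicity test using S. typhimurium TA1535, TA1537, TA98 and TA100 and E. coli WP2 (uvrA). Each strain was run with and without a metabolic activation mix of Aroclor 1254–induced rat liver microsomes (S9). Read-out is revertant bacterial growth.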
# μ opioid receptors = μ opioid receptors (Homo sapiens, UniProt P35372); experiment: CEREP off-target radioligand binding panel; settings: read-out: inhibition of ligand binding
# Outline: as §1
# [15] = Single-dose i.v./po PK in male CD-1 mice; format: in vivo, mouse; settings: for clearance: male, CD-1, mouse, plasma, iv, 1 mg/kg
# Outline: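 CD-1 mice received a single i.v. dose of 1 mg/kg (n = 12) or an oral gavage dose of 5 mg/kg (n = 12). Brains were collected at 1, 4, 8 and 12 h. Oral bioavailability came from i.v./po comparison; fabs came from kinetic analysis.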
# κ opioid receptors = experiment: CEREP off-target radioligand binding panel; settings: 10 µM
# Outline: as §1
# [16] = PSAPP mice treated from 3 mo of age (prophylactic)
# [17] = PSAPP mice treated from 6 mo of age (disease-modifying)
# [18] = single oral dose 5 mg/kg, 6–12 h after administration
# CYP450 2C9, sequence (P11712 whole entry, canonical isoform): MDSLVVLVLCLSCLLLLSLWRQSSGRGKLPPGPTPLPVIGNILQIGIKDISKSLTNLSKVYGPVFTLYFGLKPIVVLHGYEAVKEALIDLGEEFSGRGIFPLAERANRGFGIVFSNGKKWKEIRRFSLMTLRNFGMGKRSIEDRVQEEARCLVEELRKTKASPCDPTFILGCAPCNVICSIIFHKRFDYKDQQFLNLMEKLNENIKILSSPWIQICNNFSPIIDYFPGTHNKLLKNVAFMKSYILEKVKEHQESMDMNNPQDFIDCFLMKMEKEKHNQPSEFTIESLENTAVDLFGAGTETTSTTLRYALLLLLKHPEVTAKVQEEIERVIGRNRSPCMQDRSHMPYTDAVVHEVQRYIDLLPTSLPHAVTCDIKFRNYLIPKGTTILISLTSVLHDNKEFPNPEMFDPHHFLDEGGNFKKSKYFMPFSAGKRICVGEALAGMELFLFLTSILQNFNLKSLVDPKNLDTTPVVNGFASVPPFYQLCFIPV
# adenosine A3, sequence (P0DMS8 whole entry): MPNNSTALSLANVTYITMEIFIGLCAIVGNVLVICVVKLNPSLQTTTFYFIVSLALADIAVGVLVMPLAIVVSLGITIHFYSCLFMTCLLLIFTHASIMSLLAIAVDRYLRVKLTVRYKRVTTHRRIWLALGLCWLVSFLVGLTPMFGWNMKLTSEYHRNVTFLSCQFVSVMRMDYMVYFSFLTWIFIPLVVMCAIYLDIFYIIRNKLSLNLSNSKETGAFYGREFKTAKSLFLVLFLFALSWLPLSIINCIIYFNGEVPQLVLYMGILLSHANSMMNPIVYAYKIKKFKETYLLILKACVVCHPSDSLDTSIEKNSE
# μ opioid receptors, sequence (P35372 whole entry): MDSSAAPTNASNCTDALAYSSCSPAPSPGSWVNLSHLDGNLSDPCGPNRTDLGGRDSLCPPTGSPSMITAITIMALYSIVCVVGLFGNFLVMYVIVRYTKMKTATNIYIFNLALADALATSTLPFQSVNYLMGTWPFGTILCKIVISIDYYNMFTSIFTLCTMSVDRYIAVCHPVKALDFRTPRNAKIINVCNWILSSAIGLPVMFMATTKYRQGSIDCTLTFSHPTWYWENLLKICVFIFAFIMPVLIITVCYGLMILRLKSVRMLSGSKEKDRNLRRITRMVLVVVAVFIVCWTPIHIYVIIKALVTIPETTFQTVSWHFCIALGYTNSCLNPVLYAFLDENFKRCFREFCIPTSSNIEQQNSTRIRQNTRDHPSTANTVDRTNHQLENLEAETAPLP
smiles,measurement,setting,value
"COc1nc(-c2cc(C)c(N[C@@H](C)c3cc(F)cc(F)c3)nn2)ccc1-n1cnc(C)c1 [Compound 2, (S)-N-(1-(3,5-difluorophenyl)ethyl)-6-(6-methoxy-5-(4-methyl-1H-imidazol-1-yl)pyridin-2-yl)-4-methylpyridazin-3-amine]",inhibition at 10 µM,adenosine A3,> 50%
same,CL as percent of reported hepatic blood flow,[1]; hepatic blood flow 75 ml/min/kg,< 10%
same,fraction of dose absorbed from intestinal lumen (fabs),[1]; kinetic analysis,~90%
same,clearance,"[1]; male, Sprague-Dawley, rat, plasma, iv, 1 mg/kg, CL",6 mL/min/kg
same,"reduction of brain Aβ42, detergent-insoluble (formic acid) extract",[2]; [16],54%
same,"reduction of brain Aβ42, detergent-soluble (RIPA buffer) extract",[2]; [16],44%
same,"reduction of brain Aβ42, detergent-insoluble (formic acid) extract",[2]; [17],39%
same,"reduction of brain Aβ42, detergent-soluble (RIPA buffer) extract",[2]; [17],45%
same,FaSSIF dissolved compound concentration,"[3]; FaSSIF pH 6.5, UV/Vis absorbance",80
same,FeSSIF dissolved compound concentration,"[3]; FeSSIF pH 5.8, UV/Vis absorbance",79
same,unbound average Ceffective,[4]; plasma unbound fraction 0.1%,~0.58 ng/mL
same,unbound average Ceffective,[4]; plasma unbound fraction 1.0%,5.8 ng/mL
same,AUC,"[4]; rat, plasma",13.8 µg·h/mL
same,IC50,CYP450 2C9,4.4 µM
same,in vivo mutagenicity (Pig-a mutant RBCs and RETs),[5],negative
same,reduction of brain Aβ42 levels,[6]; [18],~50%
same,reduction of plasma Aβ42 levels,[6]; [18],~70%
same,duration of appreciable lowering of brain Aβ42 peptide levels,[6]; single oral dose 10 mg/kg,~24 h
same,reduction of Aβ42 levels in brain at peak reduction,[6]; single oral dose 10 mg/kg,> 70%
same,reduction of Aβ42 levels in plasma at peak reduction,[6]; single oral dose 10 mg/kg,> 90%
same,time of maximal reduction of Aβ42 levels in plasma,[6]; single oral dose 5 or 10 mg/kg,1 h
same,CL as percent of reported hepatic blood flow,"[7]; NHPs, hepatic blood flow 50 ml/min/kg",< 10%
same,clearance,"[7]; CL, NHPs",5.5 mL/min/kg
same,clearance,"[7]; Cl, NHP",5.52 mL/min/kg
same,"remaining at 0.5 h, 1 µM",[8],71%
same,safety margin based on comparison of systemic exposures,[9]; AUC at rat NOAEL vs predicted human AUC at 100 mg,more than 130 fold
same,AUC,"[9]; male, rat, in vivo, 60 mg/kg",586 µg·h/mL
same,NOAEL at 28 d,"[9]; rat, in vivo",60 mg/kg
same,GLP 28-d repeat-dose toxicity and in vivo micronucleus study,"[9]; rats, data not shown",negative
same,NOAEL at 7 d,"[10]; both, Sprague-Dawley, rat, in vivo",≥ 50 mg/kg
same,safety margin over the efficacious dose (5 mg/kg),"[10]; rats, 7-d DRF",10–20 fold
same,Ames,[11],Negative
same,GLP in vitro micronucleus evaluation,[12],negative
same,full-body necropsy and histopathology,[13],no overt evidence of toxicity
same,weight gain,[13]; data not shown,no significant effect on weight gain
same,GLP Ames bacterial mutagenicity result,[14],positive
same,inhibition at 10 µM,μ opioid receptors,> 50%
same,clearance,"[15]; CL, mice",8 mL/min/kg
same,clearance,"[15]; Cl, male CD-1 mice",8.05 mL/min/kg
same,CL as percent of reported hepatic blood flow,"[15]; mice, hepatic blood flow 95 ml/min/kg",< 10%
same,fraction of dose absorbed from intestinal lumen (fabs),"[15]; mice, kinetic analysis",~90%
same,inhibition of ligand binding,κ opioid receptors,Greater than 50%
